Source: ChEMBL document CHEMBL3612047, “Synthesis, antiproliferative activity and possible mechanism of action of novel 2-acetamidobenzamides bearing the 2-phenoxy functionality” (Bioorg Med Chem, 2015)
Activity calls are given as the source filed them. The rule behind the calls is not given here.

Tests used:
[1] = test system: K562; assay: Growth inhibition of human K562 cells at 10 uM incubated for 24 hrs by trypan blue dye exclusion assay; type: functional; settings: K562, 24 h, read-out: GI
Procedure, shortened: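 K562 cells in medium with 5% FBS at 37 °C, 5% CO₂. About 2 × 10⁵ cells/mL cultured 24 h, then compound added at 10 μM. After 24 h exposure, cells counted by hemocytometer and viability scored by trypan blue exclusion, reported as percent growth inhibition.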

[2] = test system: K562; assay: Growth inhibition of human K562 cells incubated for 24 hrs by trypan blue dye exclusion assay; type: functional, cell-based; settings: K562, 24 h
Procedure, shortened: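 K562 cells, about 2 × 10⁵ cells/mL, precultured 24 h, then exposed 24 h to a range of compound concentrations. Viable cells counted by hemocytometer with trypan blue exclusion to derive IC₅₀.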

[3] = Cytotoxicity against human HuDe cells incubated for 72 hrs by MTT assay; type: cell-based
Procedure, shortened: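 HuDe primary culture from human epidermis, seeded at 2 × 10⁴ cells/mL. Test drugs at different concentrations, or 0.1% DMSO, added 24 h after seeding, with 72 h exposure. MTT (5 mg/mL in PBS) then applied for 3 h at 37 °C. Formazan solubilized with isopropanol/triton X-100/HCl and read at 570 nm with 690 nm blank.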

[4] = test system: K562; assay: Selectivity index, ratio of IC50 for human HuDe cells to IC50 human K562 cells
Procedure, shortened: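 Index taken as the ratio of HuDe to K562 IC₅₀. For K562: about 2 × 10⁵ cells/mL, compounds added at graded concentrations, viable count by trypan blue exclusion with a hemocytometer after 24 h. For HuDe primary epidermal cells: 2 × 10⁴ cells/mL, drugs or 0.1% DMSO added 24 h after seeding, MTT read at 570 nm (690 nm blank) after 72 h.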

[5] = Growth inhibition of human NCI60 cells assessed as cell growth level at 10 uM by NCI standard protocol based method; type: functional; parameters: scale not given: the % may be the effect or the level left
Procedure, shortened: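 NCI 60-cell-line screen (leukemia, lung, colon, melanoma, renal, ovarian, brain, breast, prostate) run to the NCI standard protocol. Single high dose of 10⁻⁵ M, read as growth percent. Mean graph midpoint is the arithmetic mean over all lines tested.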

[6] = test system: CCRF-CEM; assay: Growth inhibition of human CCRF-CEM cells by NCI standard protocol based method; type: functional
Procedure, shortened: (§1)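 NCI full 60-cell-line panel, 5-dose assay to the NCI standard protocol. GI₅₀ is the molar concentration inhibiting 50% net cell growth. Mean graph midpoint is averaged over all lines; where the effect is not reached, the highest tested concentration is used.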

[7] = test system: K562; assay: Growth inhibition of human K562 cells by NCI standard protocol based method; type: functional; procedure, shortened: as §1
[8] = Growth inhibition of human MOLT4 cells by NCI standard protocol based method; type: functional; settings: MOLT-4; procedure, shortened: as §1
[9] = Growth inhibition of human RPMI8226 cells by NCI standard protocol based method; type: functional; settings: RPMI-8226; procedure, shortened: as §1
[10] = test system: SR; assay: Growth inhibition of human SR cells by NCI standard protocol based method; type: functional
Procedure, shortened: (§2)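 NCI 60-cell-line screen, standard NCI protocol. Single high dose of 10⁻⁵ M first, then a 5-dose assay across the full panel. Reported as GI₅₀, TGI and LC₅₀, the molar concentrations giving 50% net growth inhibition, total growth inhibition and 50% net cell death. Where an effect was not reached, the highest tested concentration was used.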

[11] = test system: HOP-62; assay: Growth inhibition of human HOP62 cells by NCI standard protocol based method; type: functional; procedure, shortened: as §1
[12] = Growth inhibition of human HOP92 cells by NCI standard protocol based method; type: functional; settings: HOP-92; procedure, shortened: as §1
[13] = test system: NCI-H23; assay: Growth inhibition of human NCI-H23 cells by NCI standard protocol based method; type: functional; procedure, shortened: as §1
[14] = test system: NCI-H322M; assay: Growth inhibition of human NCI-H322M cells by NCI standard protocol based method; type: functional; procedure, shortened: as §1
[15] = Growth inhibition of human COLO205 cells by NCI standard protocol based method; type: functional; settings: COLO 205; procedure, shortened: as §1
[16] = Growth inhibition of human HCC2998 cells by NCI standard protocol based method; type: functional; settings: HCC 2998; procedure, shortened: as §1
[17] = test system: HT-29; assay: Growth inhibition of human HT-29 cells by NCI standard protocol based method; type: functional; procedure, shortened: as §1
[18] = test system: SW-620; assay: Growth inhibition of human SW620 cells by NCI standard protocol based method; type: functional; procedure, shortened: as §2
[19] = Growth inhibition of human SF295 cells by NCI standard protocol based method; type: functional; settings: SF-295; procedure, shortened: as §1
[20] = test system: SNB-19; assay: Growth inhibition of human SNB19 cells by NCI standard protocol based method; type: functional; procedure, shortened: as §2
[21] = test system: SNB-75; assay: Growth inhibition of human SNB75 cells by NCI standard protocol based method; type: functional; procedure, shortened: as §2
[22] = test system: U-251; assay: Growth inhibition of human U251 cells by NCI standard protocol based method; type: functional; procedure, shortened: as §2
[23] = test system: MDA-MB-435; assay: Growth inhibition of human MDA-MB-435 cells by NCI standard protocol based method; type: functional; procedure, shortened: as §1
[24] = test system: SK-MEL-28; assay: Growth inhibition of human SK-MEL-28 cells by NCI standard protocol based method; type: functional; procedure, shortened: as §1
[25] = test system: UACC-257; assay: Growth inhibition of human UACC257 cells by NCI standard protocol based method; type: functional; procedure, shortened: as §2
[26] = test system: IGROV-1; assay: Growth inhibition of human IGROV1 cells by NCI standard protocol based method; type: functional; procedure, shortened: as §1
[27] = test system: OVCAR-3; assay: Growth inhibition of human OVCAR3 cells by NCI standard protocol based method; type: functional; procedure, shortened: as §1
[28] = test system: OVCAR-5; assay: Growth inhibition of human OVCAR5 cells by NCI standard protocol based method; type: functional; procedure, shortened: as §1
[29] = test system: OVCAR-8; assay: Growth inhibition of human OVCAR8 cells by NCI standard protocol based method; type: functional; procedure, shortened: as §1
[30] = test system: SK-OV-3; assay: Growth inhibition of human SKOV3 cells by NCI standard protocol based method; type: functional; procedure, shortened: as §2
[31] = test system: A498; assay: Growth inhibition of human A498 cells by NCI standard protocol based method; type: functional; procedure, shortened: as §1
[32] = test system: ACHN; assay: Growth inhibition of human ACHN cells by NCI standard protocol based method; type: functional; procedure, shortened: as §1
[33] = test system: CAKI-1; assay: Growth inhibition of human CAKI-1 cells by NCI standard protocol based method; type: functional; procedure, shortened: as §1
[34] = test system: SN12C; assay: Growth inhibition of human SN12C cells by NCI standard protocol based method; type: functional; procedure, shortened: as §2
[35] = test system: UO-31; assay: Growth inhibition of human UO31 cells by NCI standard protocol based method; type: functional; procedure, shortened: as §2
[36] = test system: DU-145; assay: Growth inhibition of human DU145 cells by NCI standard protocol based method; type: functional; procedure, shortened: as §1
[37] = test system: MCF7; assay: Growth inhibition of human MCF7 cells by NCI standard protocol based method; type: functional; procedure, shortened: as §1
[38] = test system: MDA-MB-231; assay: Growth inhibition of human MDA-MB-231 cells by NCI standard protocol based method; type: functional; procedure, shortened: as §1
[39] = Growth inhibition of human Hs578T cells by NCI standard protocol based method; type: functional; settings: Hs-578T; procedure, shortened: as §1
[40] = test system: T47D; assay: Growth inhibition of human T47D cells by NCI standard protocol based method; type: functional; procedure, shortened: as §2
[41] = biological target: Tubulin (Homo sapiens) (UniProt P68371+Q9H4B7+P0DPH7+P68366+Q13509+Q71U36+P04350+Q3ZCM7+P07437+P68363+Q9BQE3+Q6PEY2+Q13885+Q9BVA1+Q9BUF5); assay: Inhibition of colchicine binding to tubulin (unknown origin); type: protein-complex assay
[42] = test system: K562; assay: Induction of mitotic arrest in human K562 cells; type: functional, cell-based

Compound `COc1cc(NC(=O)COc2ccccc2)c(C(N)=O)cc1OC` has an inhibition of growth at 10 µM [1] of 72.8%, an IC50 [2] of 0.58 µM and an IC50 [3] of 163 µM. For the same compound, the “Ratio IC50” value [4] was 280.52, the Activity [5] was 27.38% and the GI50 [6] was 0.562 µM. The GI50 [7] was 0.31 µM, the GI50 [8] was 2.91 µM and the GI50 [9] was 2.27 µM. For the same compound, the GI50 [10] was 0.515 µM, the GI50 [11] was 1.75 µM and the GI50 [12] was 17.7 µM. For the same compound, the GI50 [13] was 1.32 µM, the GI50 [14] was 5.77 µM and the GI50 [15] was 0.453 µM. The GI50 [16] was 3.33 µM, the GI50 [17] was 0.437 µM and the GI50 [18] was 0.646 µM. For the same compound, the GI50 [19] was 0.93 µM, the GI50 [20] was 3.31 µM and the GI50 [21] was 0.547 µM. For the same compound, the GI50 [22] was 0.777 µM, the GI50 [23] was 0.614 µM and the GI50 [24] was 24.2 µM. It also gave a GI50 [25] of over 100 µM, a GI50 [26] of 4.07 µM and a GI50 [27] of 0.472 µM. For the same compound, the GI50 [28] was 15 µM, the GI50 [29] was 3.01 µM and the GI50 [30] was 3.58 µM. The GI50 [31] was 2.77 µM, the GI50 [32] was 8.12 µM and the GI50 [33] was 3.8 µM. It also gave a GI50 [34] of 3.12 µM, a GI50 [35] of 13.5 µM and a GI50 [36] of 0.914 µM. It also gave a GI50 [37] of 0.661 µM, a GI50 [38] of 2.39 µM and a GI50 [39] of 0.771 µM. The GI50 [40] was 3.46 µM, the inhibition [41] was “inactive” and the Activity [42] was “Active”.
